Measurements published in paper PMC6710528 (British Journal of Clinical Pharmacology, 2019).
“Also recorded” adds a separate entry of the source. Read-outs that look alike come from different tables or passages of the source.

What was measured:
[1] = Plasma concentrations of ketoconazole and fluconazole to confirm steady state; type: in vivo, human (healthy subjects); conditions: 200 mg twice daily
In short: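 Inhibitors were given orally for 8 days (moderate inhibitor: 200 mg twice daily) before the test compound. Blood was drawn before the morning dose on Days 6–8. On Day 8 it was also drawn at 2 and 12 h post-dose for the strong inhibitor, and at 3 and 12 h for the moderate inhibitor. Plasma levels were measured by validated LC–MS/MS and reported as mean ± standard deviation.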

[2] = type: in vivo, human (healthy subjects); conditions: for Increase in T1/2: quizartinib coadministered with ketoconazole; for Tmax / AUC(0-inf) / AUC(0-t) / half-life / Cmax: human, plasma, oral; for AUC(0-inf): AUCinf; for AUC(0-inf) / AUC(0-t) / Cmax: geometric LS mean (SE); for AUC(0-t): AUClast; for half-life: Mean T1/2 (CV%); for Geometric mean CL/F (%CV): quizartinib
[3] = C-QTc model, phase 2 data; ref data on file, Daiichi Sankyo, Inc; cited from earlier work
[4] = Safety: adverse event evaluation; type: in vivo, human (healthy subjects)
In short: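 Healthy males and females aged 18–55 years were randomised 1:1:1 to strong inhibitor + test compound, moderate inhibitor + test compound, or test compound alone. A single oral 30 mg dose was given on Day 8. The safety population was everyone who received the test compound or ≥1 inhibitor dose. Assessments included physical exams, vital signs, 12‑lead ECG, haematology, chemistry and urinalysis. AEs were graded for severity, relation to study drugs and clinical significance through Day 29.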

[5] = ref data on file, Daiichi Sankyo, Inc; cited from earlier work
[6] = 12-lead electrocardiograms: QTcF interval by ICH E14 category; type: in vivo, human (healthy subjects); conditions: single 30-mg dose alone or with ketoconazole or fluconazole
[7] = AC886 in plasma, (Ketoconazole + Quizartinib)/(Quizartinib)
[8] = 30 mg, quizartinib in plasma, single 30-mg dose of quizartinib alone
[9] = 200 mg, quizartinib in plasma, single 30-mg dose with fluconazole 200 mg twice daily
[10] = 200 mg, quizartinib in plasma, single 30-mg dose with ketoconazole 200 mg twice daily
[11] = with fluconazole coadministration
[12] = with ketoconazole coadministration vs quizartinib alone

OC(Cn1cncn1)(Cn1cncn1)c1ccc(F)cc1F [fluconazole]
Mean (± standard deviation) plasma concentration ([1]; predose on Day 6): 13.2 ± 4.1 µg/mL | Mean (± standard deviation) plasma concentration ([1]; predose on Day 7): 13.8 ± 3.8 µg/mL | Mean (± standard deviation) plasma concentration ([1]; predose on Day 8): 14.5 ± 3.7 µg/mL

CC(=O)N1CCN(c2ccc(OCC3COC(Cn4ccnc4)(c4ccc(Cl)cc4Cl)O3)cc2)CC1 (stereo not drawn) [ketoconazole]
Mean (± standard deviation) plasma concentration ([1]; predose on Day 6): 1.5 ± 0.8 µg/mL | Mean (± standard deviation) plasma concentration ([1]; predose on Day 7): 1.4 ± 0.7 µg/mL | Mean (± standard deviation) plasma concentration ([1]; predose on Day 8): 1.4 ± 0.8 µg/mL

CC(C)(CO)c1cc(NC(=O)Nc2ccc(-c3cn4c(n3)sc3cc(OCCN5CCOCC5)ccc34)cc2)no1 [AC886]
AUCinf, ratio of geometric LS mean (90% CI) [2, 7]: 85% | AUClast, ratio of geometric LS mean (90% CI) [2, 7]: 67% | Cmax, ratio of geometric LS mean (90% CI) [2, 7]: 40% | Median Tmax (min, max) ([2]; AC886 in plasma, single 30-mg dose of quizartinib alone): 5.1 h | Median Tmax (min, max) ([2]; AC886 in plasma, single 30-mg quizartinib dose with fluconazole): 5.0 h | Median Tmax (min, max) ([2]; AC886 in plasma, single 30-mg quizartinib dose with ketoconazole): 48.0 h | Ratio of geometric LS means of Cmax of AC886 to Cmax of quizartinib ([2]; fluconazole + quizartinib arm): 0.12 | Ratio of geometric LS means of Cmax of AC886 to Cmax of quizartinib ([2]; ketoconazole + quizartinib arm): 0.04 | Ratio of geometric LS means of Cmax of AC886 to Cmax of quizartinib ([2]; quizartinib arm): 0.13 | Increase in T1/2 [2]: 96% | Effect on QTcF, fold lower than quizartinib [3]: 10 fold

CC(C)(C)c1cc(NC(=O)Nc2ccc(-c3cn4c(n3)sc3cc(OCCN5CCOCC5)ccc34)cc2)no1 [quizartinib]
Increase in quizartinib exposure ([2]; coadministration with moderate CYP3A inhibitor fluconazole): ≤ 20% | Tmax ([2]; 30 mg): 4 h | AUC(0-inf) [2, 8]: 9630 ng·h/mL | AUC(0-t) [2, 8]: 9100 ng·h/mL | half-life [2, 8]: 98 h | Tmax ([2]; 200 mg): 4 h | AUC(0-inf) [2, 9]: 11500 ng·h/mL | AUC(0-inf) [2, 10]: 18700 ng·h/mL | AUC(0-t) [2, 9]: 10900 ng·h/mL | AUC(0-t) [2, 10]: 17000 ng·h/mL | Cmax [2, 9]: 116 ng/mL | Cmax [2, 10]: 121 ng/mL | half-life [2, 9]: 112 h | half-life [2, 10]: 145 h | Decrease in CL/F ([2]; ketoconazole coadministered with quizartinib): 50% | Increase in T1/2 [2]: 46% | Median Tmax (min, max) ([2]; quizartinib in plasma, single 30-mg dose with fluconazole 200 mg twice daily): 4.0 (2.0, 5.0) [n = 28] h | Mean T1/2 (CV%) ([2]; quizartinib in plasma, single 30-mg dose with ketoconazole 200 mg twice daily): 149 (23.0) [n = 28] h | Geometric mean CL/F (%CV) ([2]; single 30-mg dose of quizartinib alone): 2.75 (35.9) [n = 29] L/h | Geometric mean CL/F (%CV) ([2]; single 30-mg dose with fluconazole 200 mg twice daily): 2.29 (34.3) [n = 28] L/h | Geometric mean CL/F (%CV) ([2]; single 30-mg dose with ketoconazole 200 mg twice daily): 1.42 (26.1) [n = 28] L/h | Change in CL/F [2, 11]: ~17% | Change in mean T1/2 [2, 11]: ~ 10% | Increase in geometric LS mean AUCinf [2, 11]: 20% | Increase in geometric LS mean AUClast [2, 11]: 20% | Increase in geometric LS mean Cmax [2, 11]: 11% | Increase in geometric LS mean AUCinf [2, 12]: 94% | Increase in geometric LS mean AUClast [2, 12]: 86% | Increase in geometric LS mean Cmax [2, 12]: 17% | Serious adverse events ([4]; all treatment arms): no serious adverse events or deaths occurred; also recorded: no serious AEs observed | Subjects who experienced at least 1 AE ([4]; fluconazole + quizartinib arm): 14 (45.2%) subjects (%) | Subjects with AEs considered possibly related to quizartinib ([4]; fluconazole + quizartinib arm): 1 subjects | Subjects with AEs considered possibly related to quizartinib ([4]; ketoconazole + quizartinib arm): 1 subjects | Subjects who experienced quizartinib-related adverse events ([4]; overall): 5.4% | Subjects with AEs considered possibly related to quizartinib ([4]; overall (n = 93)): 5 (5.4%) subjects (%) | Subjects who experienced at least 1 AE ([4]; quizartinib + ketoconazole arm): 9 (29.0%) subjects (%) | Subjects who experienced at least 1 AE ([4]; quizartinib arm): 13 (41.9%) subjects (%) | Subjects with AEs considered possibly related to quizartinib ([4]; quizartinib arm): 3 subjects | Median effective half-life [5]: 73 h | Vital signs and changes to QTcF, haematology or clinical chemistry [6]: No significant abnormalities in vital signs or changes to QTcF
